# Results: ChEMBL document CHEMBL3259614, “Design, synthesis, and structure-activity relationship studies of novel fused heterocycles-linked triazoles with good activity and water solubility” (J Med Chem, 2014)
# What was measured:
# Candida albicans [1] = test: Antimicrobial activity against Candida albicans SC5314 after 24 hrs by serial dilution method; format: functional; conditions: SC5314, 24 h
# Method in brief: (§1)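 Broth serial dilution MIC in 96-well plates following NCCLS/CLSI methods. Compounds were dissolved in DMSO and serially diluted in growth medium, with incubation at 35 °C. […] C. parapsilosis 22019 served as the quality-control strain in each assay.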
# Candida albicans [2] = test: Antimicrobial activity against Candida albicans Y0109 after 24 hrs by serial dilution method; format: functional; conditions: Y0109, 24 h; method in brief: as §1
# Candida parapsilosis [3] = test: Antimicrobial activity against Candida parapsilosis 22019 after 24 hrs by serial dilution method; format: functional; conditions: Lodderomyces parapsilosis, 22019, 24 h; method in brief: as §1
# Cryptococcus neoformans [4] = test: Antimicrobial activity against Cryptococcus neoformans 32609 after 72 hrs by serial dilution method; format: functional; conditions: Cryptococcus neoformans, 32609, 72 h; method in brief: as §1
# Nakaseomyces glabratus [5] = test: Antimicrobial activity against Candida glabrata 537 after 24 hrs by serial dilution method; format: functional; conditions: Nakaseomyces glabratus, 537, 24 h; method in brief: as §1
# Aspergillus fumigatus = test: Antimicrobial activity against Aspergillus fumigatus 7544 after 48 hrs by serial dilution method; format: functional; conditions: Aspergillus fumigatus, 7544, 48 h; method in brief: as §1
# Candida albicans [6] = test: Antimicrobial activity against fluconazole-resistant Candida albicans 100 after 24 hrs by serial dilution method; format: functional; conditions: Candida albicans, 100, 24 h
# Method in brief: (§2)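 Broth serial-dilution MIC in 96-well plates following NCCLS guidance. Compounds were dissolved in DMSO and serially diluted in growth medium. Clinical isolates came from a hospital collection. […] C. parapsilosis ATCC 22019 served as the quality-control strain in each assay.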
# Candida albicans [7] = test: Antimicrobial activity against fluconazole-resistant Candida albicans 103 after 24 hrs by serial dilution method; format: functional; conditions: Candida albicans, 103, 24 h; method in brief: as §2
# Candida albicans [8] = test: Antimicrobial activity against fluconazole-resistant Candida albicans J18 after 24 hrs by serial dilution method; format: functional; conditions: J18, 24 h; method in brief: as §2
# Candida albicans [9] = test: Antimicrobial activity against fluconazole-resistant Candida albicans J28 after 24 hrs by serial dilution method; format: functional; conditions: J28, 24 h; method in brief: as §2
# Candida albicans [10] = test: Antimicrobial activity against fluconazole-resistant Candida albicans J38 after 24 hrs by serial dilution method; format: functional; conditions: J38, 24 h; method in brief: as §2
# Candida parapsilosis [11] = test: Ratio of voriconazole MIC to compound MIC for Candida parapsilosis 22019 after 24 hrs by serial dilution method; format: functional
# Cryptococcus neoformans [12] = test: Ratio of voriconazole MIC to compound MIC for Cryptococcus neoformans 32609 after 72 hrs by serial dilution method; format: functional
# Nakaseomyces glabratus [13] = test: Ratio of voriconazole MIC to compound MIC for Candida glabrata 537 after 24 hrs by serial dilution method; format: functional
# Candida parapsilosis [14] = test: Ratio of ravuconazole MIC to compound MIC for Candida parapsilosis 22019 after 24 hrs by serial dilution method; format: functional
# Cryptococcus neoformans [15] = test: Ratio of ravuconazole MIC to compound MIC for Cryptococcus neoformans 32609 after 72 hrs by serial dilution method; format: functional
# Nakaseomyces glabratus [16] = test: Ratio of ravuconazole MIC to compound MIC for Candida glabrata 537 after 24 hrs by serial dilution method; format: functional
# Candida albicans [17] = test: Ratio of fluconazole MIC to compound MIC for fluconazole-resistant Candida albicans 103 after 24 hrs by serial dilution method; format: functional
# Candida albicans [18] = test: Ratio of fluconazole MIC to compound MIC for fluconazole-resistant Candida albicans 100 after 24 hrs by serial dilution method; format: functional
# Candida albicans [19] = test: Ratio of fluconazole MIC to compound MIC for fluconazole-resistant Candida albicans J18 after 24 hrs by serial dilution method; format: functional
# [20] = Aqueous solubility of the compound in hydrochloric acid solution at pH 1.2; format: physicochemical
# Method in brief: (§3)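 Excess solid was stirred for 3 h in pH 1.2 hydrochloric acid or pH 7.4 phosphate buffer, then filtered through 0.45 μm. Absorbance at the UV maximum was compared with a methanol standard, C′ = A′C/A, with values reported in mg/mL. Determined at 30 °C; mean ± SD, n = 3.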
# [21] = Aqueous solubility of the compound in phosphate buffer at pH 7.4; format: physicochemical; method in brief: as §3
# Candida albicans [22] = test: Antimicrobial activity against Candida albicans SC5314 infected in ICR mouse assessed as mean survival days at 1 mg/kg, po qd for 5 days starting 2 hrs post infection (reference value: 5.2 +/- 2.35 days starting 2 hrs post infection); format: functional
# [23] = target: Voltage-gated inwardly rectifying potassium channel KCNH2 (Homo sapiens, UniProt Q12809); test: Inhibition of human ERG expressed in CHO cells by whole-cell patch clamp assay; format: cell-based
# Candida albicans [24] = test: Antimicrobial activity against Candida albicans SC5314 infected in ICR mouse assessed as mean survival days at 0.32 mg/kg, po qd for 5 days starting 2 hrs post infection (reference value: 5.2 +/- 2.35 days starting 2 hrs post infection); format: functional
# Candida albicans [25] = test: Antimicrobial activity against Candida albicans SC5314 infected in ICR mouse assessed as mean survival days at 3.2 mg/kg, po qd for 5 days starting 2 hrs post infection (reference value: 5.2 +/- 2.35 days starting 2 hrs post infection); format: functional
# Candida albicans [26] = test: Antimicrobial activity against Candida albicans SC5314 infected in ICR mouse assessed as mean survival days at 10 mg/kg, po qd for 5 days starting 2 hrs post infection (reference value: 5.2 +/- 2.35 days starting 2 hrs post infection); format: functional
# Candida albicans [27] = test: Antimicrobial activity against fluconazole-resistant Candida albicans 103 infected in ICR mouse assessed as mean survival days at 0.32 mg/kg, po qd for 5 days starting 2 hrs post infection (reference value: 1.5 +/- 0.53 days); format: functional
# Candida albicans [28] = test: Antimicrobial activity against fluconazole-resistant Candida albicans 103 infected in ICR mouse assessed as mean survival days at 1 mg/kg, po qd for 5 days starting 2 hrs post infection (reference value: 1.5 +/- 0.53 days); format: functional
# Candida albicans [29] = test: Antimicrobial activity against fluconazole-resistant Candida albicans 103 infected in ICR mouse assessed as mean survival days at 3.2 mg/kg, po qd for 5 days starting 2 hrs post infection (reference value: 1.5 +/- 0.53 days); format: functional
# Candida albicans [30] = test: Antimicrobial activity against fluconazole-resistant Candida albicans 103 infected in ICR mouse assessed as mean survival days at 10 mg/kg, po qd for 5 days starting 2 hrs post infection (reference value: 1.5 +/- 0.53 days); format: functional
# [31] = Cmax in Sprague-Dawley rat at 10 mg/kg, po; format: ADME, organism-based; parameters: dose 10 mg/kg, route oral; conditions: in vivo
# Method in brief: (§4)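 Male Sprague−Dawley rats (200−250 g), seven per group, dosed orally at 10 mg/kg or intravenously at 3 or 5 mg/kg in 5% DMSO + 5% Tween 80 in 90% saline. Serial retrobulbar blood samples were quantified by LC-MS. Parameters were derived from mean plasma concentrations by noncompartmental analysis. For the disulfate salt, values are based on the active free base measured.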
# [32] = Tmax in Sprague-Dawley rat at 10 mg/kg, po; format: ADME, organism-based; parameters: dose 10 mg/kg, route oral; conditions: in vivo; method in brief: as §4
# [33] = Half life in Sprague-Dawley rat at 10 mg/kg, po; format: ADME, organism-based; parameters: dose 10 mg/kg, route oral; conditions: in vivo; method in brief: as §4
# [34] = AUC (0 to infinity) in Sprague-Dawley rat at 10 mg/kg, po; format: ADME, organism-based; parameters: time infinity, dose 10 mg/kg, route oral; conditions: plasma; method in brief: as §4
# [35] = Intrinsic clearance in Sprague-Dawley rat liver microsomes assessed per mg protein at 0.1 uM by LC/MS/MS analysis; format: ADME
# Method in brief: (§5)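 Male Sprague−Dawley rat liver microsomes (0.33 mg/mL protein) in 0.1 M Tris-HCl pH 7.4 with 5 mM MgCl₂ and 1 mM NADPH. Compound at a final 0.1 μM (0.01% DMSO, 0.005% BSA), incubated at 37 °C. Samples taken at 0, 7, 17, 30 and 60 min were quenched in methanol, and parent compound was measured by LC/MS/MS. t1/2 and Clint were then calculated.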
# [36] = Oral bioavailability in Sprague-Dawley rat at 10 mg/kg; format: ADME, organism-based; conditions: in vivo; method in brief: as §4
# [37] = Elimination half life in Sprague-Dawley rat liver microsomes at 0.1 uM by LC/MS/MS analysis; format: ADME; conditions: read-out: beta t1/2; method in brief: as §5
# [38] = Half life in Sprague-Dawley rat at 3 mg/kg, iv; format: ADME, organism-based; parameters: dose 3 mg/kg, route intravenous; conditions: in vivo; method in brief: as §4
# [39] = AUC (0 to infinity) in Sprague-Dawley rat at 3 mg/kg, iv; format: ADME, organism-based; parameters: time infinity, dose 3 mg/kg, route intravenous; conditions: plasma; method in brief: as §4
# [40] = Clearance in Sprague-Dawley rat at 3 mg/kg, iv; format: ADME, organism-based; parameters: dose 3 mg/kg, route intravenous; conditions: in vivo; method in brief: as §4
# Sequence of Voltage-gated inwardly rectifying potassium channel KCNH2 (Q12809 whole entry): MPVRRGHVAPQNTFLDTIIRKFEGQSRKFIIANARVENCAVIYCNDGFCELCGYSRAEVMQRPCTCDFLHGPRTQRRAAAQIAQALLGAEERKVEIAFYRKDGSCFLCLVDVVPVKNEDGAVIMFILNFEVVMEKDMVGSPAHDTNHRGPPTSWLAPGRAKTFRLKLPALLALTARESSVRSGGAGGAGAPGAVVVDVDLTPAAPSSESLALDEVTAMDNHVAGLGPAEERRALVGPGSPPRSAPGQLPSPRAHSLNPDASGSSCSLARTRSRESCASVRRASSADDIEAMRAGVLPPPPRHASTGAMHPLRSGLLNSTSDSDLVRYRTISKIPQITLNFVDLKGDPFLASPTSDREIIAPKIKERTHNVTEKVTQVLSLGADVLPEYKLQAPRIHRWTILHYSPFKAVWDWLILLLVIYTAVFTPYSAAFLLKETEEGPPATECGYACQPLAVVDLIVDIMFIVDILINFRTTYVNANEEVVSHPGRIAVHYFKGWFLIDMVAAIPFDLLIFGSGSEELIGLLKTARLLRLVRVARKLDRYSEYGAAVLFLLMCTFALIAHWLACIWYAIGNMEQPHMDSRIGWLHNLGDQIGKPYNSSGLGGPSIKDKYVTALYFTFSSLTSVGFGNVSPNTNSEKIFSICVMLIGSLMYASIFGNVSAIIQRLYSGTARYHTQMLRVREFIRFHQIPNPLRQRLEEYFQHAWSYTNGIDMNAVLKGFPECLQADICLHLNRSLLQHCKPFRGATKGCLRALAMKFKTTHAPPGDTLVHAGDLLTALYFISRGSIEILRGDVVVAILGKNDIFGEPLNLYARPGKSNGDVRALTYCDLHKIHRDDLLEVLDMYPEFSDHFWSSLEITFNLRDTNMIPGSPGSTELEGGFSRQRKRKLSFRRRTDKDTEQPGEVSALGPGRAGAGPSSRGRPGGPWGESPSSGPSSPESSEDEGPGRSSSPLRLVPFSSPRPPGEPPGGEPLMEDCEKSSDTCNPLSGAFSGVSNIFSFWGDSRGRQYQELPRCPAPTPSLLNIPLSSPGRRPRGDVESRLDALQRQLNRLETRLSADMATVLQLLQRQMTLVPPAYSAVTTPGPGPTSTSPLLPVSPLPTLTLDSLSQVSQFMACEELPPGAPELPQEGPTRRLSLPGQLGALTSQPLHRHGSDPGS
Structure (SMILES),MIC (Candida albicans [1]) [µg/mL],MIC (Candida albicans [2]) [µg/mL],MIC (Candida parapsilosis [3]) [µg/mL],MIC (Cryptococcus neoformans [4]) [µg/mL],MIC (Nakaseomyces glabratus [5]) [µg/mL],MIC (Aspergillus fumigatus) [µg/mL],MIC (Candida albicans [6]) [µg/mL],MIC (Candida albicans [7]) [µg/mL],MIC (Candida albicans [8]) [µg/mL],MIC (Candida albicans [9]) [µg/mL],MIC (Candida albicans [10]) [µg/mL],Ratio (Candida albicans [17]),Ratio (Candida albicans [18]),Ratio (Candida albicans [19]),solubility [20] [µg/mL],further results
C[C@@H](N1CCn2cc(-c3ccccc3)nc2C1)[C@](O)(Cn1cncn1)c1ccc(F)cc1F,0.0625,0.0625,0.0625,0.0312,0.0312,16,> 32,> 32,> 32,0.5,0.125,16,16,16,–,Ratio (Candida parapsilosis [11]): 2; Ratio (Cryptococcus neoformans [12]): 2; Ratio (Nakaseomyces glabratus [13]): 2; Ratio (Candida parapsilosis [14]): 2; Ratio (Cryptococcus neoformans [15]): 2; Ratio (Nakaseomyces glabratus [16]): 2
C[C@@H](N1CCn2nc(-c3ccccc3)nc2C1)[C@](O)(Cn1cncn1)c1ccc(F)cc1F,0.0625,0.125,0.125,0.125,0.125,32,> 32,> 32,> 32,0.5,0.0625,16,16,16,316,solubility [21]: 97 µg/mL
C[C@@H](N1CCn2nc(-c3ccc(C#N)nc3)nc2C1)[C@](O)(Cn1cncn1)c1ccc(F)cc1F,0.0156,0.0156,0.0156,0.0078,0.0078,1,8,> 16,> 16,0.0625,≤ 0.0312,–,–,–,44,Survival (Candida albicans [22]): 12.3 days; IC50 [23]: > 40 µM; Survival (Candida albicans [24]): 8 days; Survival (Candida albicans [25]): 14.1 days; Survival (Candida albicans [26]): 18.1 days; Survival (Candida albicans [27]): 1.7 days; Survival (Candida albicans [28]): 2 days; Survival (Candida albicans [29]): 3.6 days; Survival (Candida albicans [30]): 8.3 days; Cmax [31]: 1420 ng/mL; Tmax [32]: 1.75 h; half-life [33]: 3.63 h; AUC(0-inf) [34]: 7910 ng·h/mL; microsomal CLint at 0.1 µM [35]: 5 µL/min/mg; bioavailability [36]: 105%; half-life at 0.1 µM [37]: 7.17 h; half-life [38]: 1.2 h; AUC(0-inf) [39]: 2240 ng·h/mL; clearance [40]: 22.7 mL/min/kg
